# Active and inactive are the calls of the source. No cut-off for these calls is given here.
# Key:
# [1] = Drug metabolism in human NCI-H2122 cells assessed as (R)-4-(amino(phenyl)methyl)-N-(6-hydroxybenzo[d]thiazol-2-yl)-benzamide formation at 100 nM by LC-MS/MS analysis; type: ADME, cell-based; details: nci-h2122, 0.1 µM
# Outline: (§1)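 H2122 and H1155 pLVX (empty vector) cells, 4000/well, adhered overnight. Then fresh medium with 100 nM prodrug, ±1 μM HET0016 (CYP4A/4F inhibitor), at 37 °C, 5% CO2. At varying times, cells and medium lysed and protein-precipitated with 2 volumes methanol/0.2% formic acid containing internal standard, then spun at 16,000g for 5 min. Parent and demethylated metabolite quantified by LC-MS/MS against standard curves in blank cell lysates.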
# [2] = AUC in plasma of CD-1 female mouse at 10 mg/kg, ip single dose by LC-MS/MS analysis; details: CD-1, mouse
# [3] = Cmax in fat of CD-1 female mouse at 10 mg/kg, ip single dose by LC-MS/MS analysis; details: CD-1, mouse
# [4] = Cmax in plasma of CD-1 female mouse at 10 mg/kg, ip single dose by LC-MS/MS analysis; details: CD-1, mouse
# [5] = AUC in lung of CD-1 female mouse at 10 mg/kg, ip single dose by LC-MS/MS analysis; details: CD-1, mouse
# [6] = Cmax in lung of CD-1 female mouse at 10 mg/kg, ip single dose by LC-MS/MS analysis; details: CD-1, mouse
# [7] = AUC in fat of CD-1 female mouse at 10 mg/kg, ip single dose by LC-MS/MS analysis; details: CD-1, mouse
# [8] = Drug level in plasma of fat-free diet fed nod-SCID mouse xenografted with NCI-H2122 cells at 20 mg/kg, ip QD for 3 weeks and measured 3 hrs after final dose by LC-MS/MS analysis; type: ADME, organism-based
# Outline: (§2)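 Xenografted NOD-SCID mice on control or fat-free diet, dosed for three weeks, euthanized 3 h after the last dose. Plasma and tumor homogenate (3 volumes PBS) mixed with 2 volumes acetonitrile or methanol with 0.15% formic acid and internal standard, then centrifuged. Drug form quantified by LC-MS/MS against spiked blank-matrix standard curves.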
# [9] = Drug metabolism in human NCI-H1155 cells assessed as (R)-4-(amino(phenyl)methyl)-N-(6-hydroxybenzo[d]thiazol-2-yl)-benzamide formation at 100 nM by LC-MS/MS analysis; type: ADME, cell-based; details: nci-h1155, 0.1 µM; outline: as §1
# [10] = Half life in human NCI-H1155 cells at 100 nM by LC-MS/MS analysis; type: ADME, cell-based; outline: as §1
# [11] = Half life in human NCI-H2122 cells at 100 nM in presence of CYP4F inhibitor HET0016 by LC-MS/MS analysis; type: ADME, cell-based; details: with HET0016 (CYP4F inhibitor), concentration not stated; outline: as §1
# NCI-H2122 [12] = assay: Antitumor activity against human NCI-H2122 cells xenografted in nod-SCID mouse fed normal chow diet at 10 mg/kg, ip BID for 3 weeks; type: functional, organism-based
# Outline: (§3)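 Female NOD-SCID mice, 6–8 weeks, on control diet (4.1% soybean-oil fat) or fat-free diet (0.1% fat). Three days later, 5 × 10⁶ H2122 cells injected subcutaneously into the left flank. At ~100 mm³, randomized to groups of six. Dosing 10 mg/kg BID, 20 mg/kg QD, or vehicle BID (10% DMSO, 10% Kolliphor EL, 80% 50 mM lactic acid pH 3.6) for three weeks. Caliper measurements twice weekly; volume = length × width² × π/6.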
# NCI-H2122 [13] = assay: Antitumor activity against human NCI-H2122 cells xenografted in nod-SCID mouse fed fat-free diet at 20 mg/kg, ip QD for 3 weeks; type: functional, organism-based; outline: as §3
# [14] = Toxicity in fat-free diet fed nod-SCID mouse xenografted with NCI-H2122 cells assessed as body weight loss at 20 mg/kg, ip QD for 3 weeks (reference value: <5%); type: organism-based; details: in vivo, 504 h
# NCI-H2122 [15] = assay: Antitumor activity against human NCI-H2122 cells xenografted in nod-SCID mouse fed fat-free diet at 10 mg/kg, ip BID for 3 weeks; type: functional, organism-based; outline: as §3
# [16] = Drug metabolism in human NCI-H2122 cells assessed as (R)-4-(amino(phenyl)methyl)-N-(6-hydroxybenzo[d]thiazol-2-yl)-benzamide formation at 100 nM by in presence of CYP4F inhibitor HET0016 LC-MS/MS analysis; type: ADME, cell-based; details: nci-h2122, 0.1 µM; outline: as §1
# [17] = Toxicity in normal chow diet fed nod-SCID mouse xenografted with NCI-H2122 cells assessed as effect on appearance at 20 mg/kg, ip QD for 3 weeks; type: organism-based; details: in vivo, 504 h
# [18] = Toxicity in normal chow diet fed nod-SCID mouse xenografted with NCI-H2122 cells assessed as effect on behavior at 20 mg/kg, ip QD for 3 weeks; type: organism-based; details: in vivo, 504 h
# [19] = Toxicity in fat-free diet fed nod-SCID mouse xenografted with NCI-H2122 cells assessed as effect on appearance at 20 mg/kg, ip QD for 3 weeks; type: organism-based; details: in vivo, 504 h
# [20] = Half life in human NCI-H2122 cells at 100 nM by LC-MS/MS analysis; type: ADME, cell-based; outline: as §1
# [21] = Toxicity in normal chow diet fed nod-SCID mouse xenografted with NCI-H2122 cells assessed as effect on body weight at 10 mg/kg, ip BID for 3 weeks; type: organism-based; details: in vivo, 504 h
# [22] = Toxicity in normal chow diet fed nod-SCID mouse xenografted with NCI-H2122 cells assessed as body weight loss at 20 mg/kg, ip QD for 3 weeks (reference value: <5%); type: organism-based; details: in vivo, 504 h
# [23] = Toxicity in normal chow diet fed nod-SCID mouse xenografted with NCI-H2122 cells assessed as effect on appearance at 10 mg/kg, ip BID for 3 weeks; type: organism-based; details: in vivo, 504 h
# [24] = Toxicity in fat-free diet fed nod-SCID mouse xenografted with NCI-H2122 cells assessed as effect on behavior at 20 mg/kg, ip QD for 3 weeks; type: organism-based; details: in vivo, 504 h
# [25] = Drug level in plasma of normal chow diet fed nod-SCID mouse xenografted with NCI-H2122 cells at 20 mg/kg, ip QD for 3 weeks and measured 3 hrs after final dose by LC-MS/MS analysis; type: ADME, organism-based; outline: as §2
# [26] = Toxicity in fat-free diet fed nod-SCID mouse xenografted with NCI-H2122 cells assessed as effect on appearance at 10 mg/kg, ip BID for 3 weeks; type: organism-based; details: in vivo, 504 h
# [27] = Toxicity in fat-free diet fed nod-SCID mouse xenografted with NCI-H2122 cells assessed as effect on behavior at 10 mg/kg, ip BID for 3 weeks; type: organism-based; details: in vivo, 504 h
# [28] = Toxicity in normal chow diet fed nod-SCID mouse xenografted with NCI-H2122 cells assessed as body weight loss at 10 mg/kg, ip BID for 3 weeks (reference value: <5%); type: organism-based; details: in vivo, 504 h
# [29] = Toxicity in fat-free diet fed nod-SCID mouse xenografted with NCI-H2122 cells assessed as effect on body weight at 20 mg/kg, ip QD for 3 weeks; type: organism-based; details: in vivo, 504 h
# [30] = Toxicity in normal chow diet fed nod-SCID mouse xenografted with NCI-H2122 cells assessed as effect on behavior at 10 mg/kg, ip BID for 3 weeks; type: organism-based; details: in vivo, 504 h
# [31] = Toxicity in normal chow diet fed nod-SCID mouse xenografted with NCI-H2122 cells assessed as effect on body weight at 20 mg/kg, ip QD for 3 weeks; type: organism-based; details: in vivo, 504 h
# [32] = Drug level in tumor of normal chow diet fed nod-SCID mouse xenografted with NCI-H2122 cells at 20 mg/kg, ip QD for 3 weeks and measured 3 hrs after final dose by LC-MS/MS analysis; type: ADME, organism-based, Neoplasm; details: read-out: Drug uptake; outline: as §2
# NCI-H2122 [33] = assay: Antitumor activity against human NCI-H2122 cells xenografted in nod-SCID mouse fed normal chow diet at 20 mg/kg, ip QD for 3 weeks; type: functional, organism-based; outline: as §3
# [34] = Toxicity in fat-free diet fed nod-SCID mouse xenografted with NCI-H2122 cells assessed as body weight loss at 10 mg/kg, ip BID for 3 weeks (reference value: <5%); type: organism-based; details: in vivo, 504 h
# [35] = Drug level in tumor of fat-free diet fed nod-SCID mouse xenografted with NCI-H2122 cells at 20 mg/kg, ip QD for 3 weeks and measured 3 hrs after final dose by LC-MS/MS analysis; type: ADME, organism-based, Neoplasm; details: read-out: Drug uptake; outline: as §2
# [36] = Toxicity in fat-free diet fed nod-SCID mouse xenografted with NCI-H2122 cells assessed as effect on body weight at 10 mg/kg, ip BID for 3 weeks; type: organism-based; details: in vivo, 504 h
# [37] = Drug level in tumor of nod-SCID mouse xenografted with human NCI-H2122 cells at 20 mg/kg, ip single dose and measured after 7 hrs by LC-MS/MS analysis; details: read-out: Drug uptake
smiles,measurement,setting,value
N[C@H](c1ccccc1)c1ccc(C(=O)Nc2nc3ccccc3s2)cc1,Drug metabolism,[1],Metabolite_Detected
COc1ccc2nc(NC(=O)c3ccc(C(O)c4ccccn4)cc3)sc2c1 (racemic),AUC at 504 h,[2],9.6 µM·h
same,Cmax,[3],120 µM
same,Cmax,[4],11 µM
same,AUC at 504 h,[5],17 µM·h
same,Cmax,[6],26 µM
same,AUC at 504 h,[7],70 µM·h
COc1ccc2nc(NC(=O)c3ccc(C(=O)c4ccccc4)cc3)sc2c1,AUC at 504 h,[2],0.6 µM·h
same,Cmax,[3],90 µM
same,Cmax,[4],0.3 µM
same,AUC at 504 h,[5],2.6 µM·h
same,Cmax,[6],0.9 µM
COc1ccc2nc(NC(=O)c3ccc([C@H](N)c4ccccc4)cc3)sc2c1,concentration at 3 h,[8],> 5 µM
same,Drug metabolism,[1],Metabolite_Detected
same,AUC at 504 h,[2],1.6 µM·h
same,Drug metabolism,[9],Metabolite_Notdetected
same,half-life at 0.1 µM,[10],> 48 h
same,half-life at 0.1 µM,[11],> 48 h
same,Activity,NCI-H2122 [12],Active
same,Activity,NCI-H2122 [13],Active
same,Activity,[14],7%
same,Activity,NCI-H2122 [15],Active
same,Drug metabolism,[16],Metabolite_Notdetected
same,Activity,[17],Non-Toxic
same,Activity,[18],Non-Toxic
same,Activity,[19],Non-Toxic
same,Cmax,[4],0.9 µM
same,half-life at 0.1 µM,[20],19 h
same,Activity,[21],Non-Toxic
same,Activity,[22],5%
same,Activity,[23],Non-Toxic
same,Activity,[24],Non-Toxic
same,concentration at 3 h,[25],> 5 µM
same,Activity,[26],Non-Toxic
same,Activity,[27],Non-Toxic
same,Activity,[28],13%
same,Activity,[29],Non-Toxic
same,Activity,[30],Non-Toxic
same,Activity,[31],Non-Toxic
same,concentration at 3 h,[32],> 5 µM
same,Activity,NCI-H2122 [33],Active
same,Activity,[34],17%
same,concentration at 3 h,[35],> 5 µM
same,Activity,[36],Non-Toxic
COc1ccc2nc(NC(=O)c3ccc(C(N)c4ccccc4)cc3)sc2c1 (racemic),AUC at 504 h,[2],3 µM·h
same,concentration at 7 h,[37],7 µM
same,Cmax,[3],94 µM
same,Cmax,[4],1.5 µM
same,AUC at 504 h,[5],160 µM·h
same,Cmax,[6],61 µM
same,AUC at 504 h,[7],77 µM·h

# Source: ChEMBL document CHEMBL4622978, “Tumor-Activated Benzothiazole Inhibitors of Stearoyl-CoA Desaturase” (J Med Chem, 2020)
